# Values joined by “and” are separate entries in the source; they are usually repeats but may differ in a detail not shown here. Identical values can stand only once.
# System: Fibroblast
# Assay: Multiplex assay against human fibroblast
# Format: toxicity, cell-based
# Conditions: number of replicates 2
# Procedure, shortened: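 Live cells carried four stains from seeding: Hoechst33342, BioTracker Green Microtubule Cytoskeleton Dye, MitoTracker Red and Annexin V Alexa Fluor 680. They were imaged on a CQ1 microscope at 37°C and 5% CO2 after compound addition. Using CellPathfinder machine-learning gating, cells were split into Hoechst high-intensity objects or normal cells, normal cells into healthy, pyknosed or fragmented nuclei, and pyknosed cells into mitotic or apoptotic; tubulin, mitochondrial-mass and membrane-permeability phenotypes are per cents of healthy-nucleus cells.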
# [1] = 12 h, 1 µM, compound concentration 1 uM
# [2] = 12 h, 10 µM, compound concentration 10 uM
# [3] = 24 h, 1 µM, compound concentration 1 uM
# [4] = 24 h, 10 µM, compound concentration 10 uM
# [5] = 48 h, 1 µM, compound concentration 1 uM
# [6] = 48 h, 10 µM, compound concentration 10 uM
structure (smiles),measurement,setting,value
CN1CCc2cc(Cl)c(O)cc2[C@@H](c2ccccc2)C1.Cl,Population Apoptotic (%),[1],46% and 55%
same,Population Fragmented Nuclei (%),[1],10% and 17%
same,Population Healthy Nuclei (%),[1],63%
same,Population Hoechst High Intensity Objects (%),[1],1% and 0%
same,Population Membrane Permeable-Phenotype (%),[1],10% and 6%
same,Population Mitochondria Different-Phenotype (%),[1],1% and 4%
same,Population Mitotic Cells (%),[1],53% and 44%
same,Population Normal (%),[1],98% and 99%
same,Population Pyknosed Nuclei (%),[1],26% and 18%
same,Population Tubulin-Different-Phenotype (%),[1],15% and 14%
same,Total Cell Count,[1],175 and 235
same,Population Apoptotic (%),[2],43% and 53%
same,Population Fragmented Nuclei (%),[2],11% and 17%
same,Population Healthy Nuclei (%),[2],71% and 78%
same,Population Hoechst High Intensity Objects (%),[2],0%
same,Population Membrane Permeable-Phenotype (%),[2],4% and 3%
same,Population Mitochondria Different-Phenotype (%),[2],3% and 4%
same,Population Mitotic Cells (%),[2],56% and 46%
same,Population Normal (%),[2],100%
same,Population Tubulin-Different-Phenotype (%),[2],21% and 12%
same,Total Cell Count,[2],244 and 283
same,Population Apoptotic (%),[3],52% and 62%
same,Population Fragmented Nuclei (%),[3],6% and 18%
same,Population Healthy Nuclei (%),[3],69% and 67%
same,Population Hoechst High Intensity Objects (%),[3],1% and 0%
same,Population Membrane Permeable-Phenotype (%),[3],12% and 7%
same,Population Mitochondria Different-Phenotype (%),[3],0% and 1%
same,Population Mitotic Cells (%),[3],47% and 37%
same,Population Normal (%),[3],98% and 100%
same,Population Pyknosed Nuclei (%),[3],23% and 14%
same,Population Tubulin-Different-Phenotype (%),[3],20% and 11%
same,Total Cell Count,[3],161 and 242
same,Population Apoptotic (%),[4],65% and 83%
same,Population Fragmented Nuclei (%),[4],16% and 21%
same,Population Healthy Nuclei (%),[4],76%
same,Population Hoechst High Intensity Objects (%),[4],0%
same,Population Membrane Permeable-Phenotype (%),[4],3% and 2%
same,Population Mitochondria Different-Phenotype (%),[4],2% and 0%
same,Population Mitotic Cells (%),[4],35% and 16%
same,Population Normal (%),[4],100%
same,Population Pyknosed Nuclei (%),[4],7% and 2%
same,Population Tubulin-Different-Phenotype (%),[4],20% and 10%
same,Total Cell Count,[4],265 and 295
same,Population Apoptotic (%),[5],53% and 75%
same,Population Fragmented Nuclei (%),[5],9% and 18%
same,Population Healthy Nuclei (%),[5],72% and 73%
same,Population Hoechst High Intensity Objects (%),[5],0%
same,Population Membrane Permeable-Phenotype (%),[5],8% and 4%
same,Population Mitochondria Different-Phenotype (%),[5],1% and 2%
same,Population Mitotic Cells (%),[5],46% and 25%
same,Population Normal (%),[5],100% and 99%
same,Population Pyknosed Nuclei (%),[5],18% and 8%
same,Population Tubulin-Different-Phenotype (%),[5],11% and 7%
same,Total Cell Count,[5],175 and 251
same,Population Apoptotic (%),[6],76% and 100%
same,Population Fragmented Nuclei (%),[6],21% and 26%
same,Population Healthy Nuclei (%),[6],73% and 72%
same,Population Hoechst High Intensity Objects (%),[6],0%
same,Population Membrane Permeable-Phenotype (%),[6],4% and 1%
same,Population Mitochondria Different-Phenotype (%),[6],0%
same,Population Mitotic Cells (%),[6],23% and 0%
same,Population Normal (%),[6],100%
same,Population Pyknosed Nuclei (%),[6],4% and 0%
same,Population Tubulin-Different-Phenotype (%),[6],12% and 3%
same,Total Cell Count,[6],292 and 324
CN[C@@H]1C[C@H]2O[C@@](C)([C@@H]1OC)n1c3ccccc3c3c4c(c5c6ccccc6n2c5c31)C(=O)NC4 [STAUROSPORINE],Population Apoptotic (%),[2],76% and 73% and 72% and 71%
same,Population Fragmented Nuclei (%),[2],16% and 10% and 13%
same,Population Healthy Nuclei (%),[2],10% and 6% and 14% and 9%
same,Population Hoechst High Intensity Objects (%),[2],0% and 1%
same,Population Membrane Permeable-Phenotype (%),[2],20% and 15% and 7%
same,Population Mitochondria Different-Phenotype (%),[2],0% and 2%
same,Population Mitotic Cells (%),[2],23% and 26% and 27% and 28%
same,Population Normal (%),[2],99% and 100% and 98%
same,Population Pyknosed Nuclei (%),[2],72% and 82% and 74%
same,Population Tubulin-Different-Phenotype (%),[2],14% and 10% and 4%
same,Population Apoptotic (%),[4],95% and 88% and 87%
same,Population Fragmented Nuclei (%),[4],15% and 21% and 13%
same,Population Healthy Nuclei (%),[4],5% and 3% and 4% and 2%
same,Population Hoechst High Intensity Objects (%),[4],0% and 1%
same,Population Membrane Permeable-Phenotype (%),[4],50% [middle of 4 runs]
same,Population Mitochondria Different-Phenotype (%),[4],0%
same,Population Mitotic Cells (%),[4],4% and 11% and 12%
same,Population Normal (%),[4],100% and 99% and 98%
same,Population Pyknosed Nuclei (%),[4],78% and 74% and 82% and 84%
same,Population Tubulin-Different-Phenotype (%),[4],50% [middle of 4 runs]
same,Population Apoptotic (%),[6],99% and 93% and 92% and 91%
same,Population Fragmented Nuclei (%),[6],27% and 28% and 20% and 22%
same,Population Healthy Nuclei (%),[6],3% and 4% and 7% and 6%
same,Population Hoechst High Intensity Objects (%),[6],0%
same,Population Membrane Permeable-Phenotype (%),[6],66% [middle of 4 runs]
same,Population Mitochondria Different-Phenotype (%),[6],0% and 20%
same,Population Mitotic Cells (%),[6],0% and 6% and 7% and 8%
same,Population Normal (%),[6],100% and 99%
same,Population Pyknosed Nuclei (%),[6],69% and 66% and 72% and 71%
same,Population Tubulin-Different-Phenotype (%),[6],50% and 55% and 45% and 60%
Cc1ccc2c(c1CCC(=O)O)CC[C@@H](NS(=O)(=O)c1ccc(Cl)cc1)C2 [TERUTROBAN],Population Apoptotic (%),[1],25% and 43%
same,Population Fragmented Nuclei (%),[1],8%
same,Population Healthy Nuclei (%),[1],71% and 75%
same,Population Hoechst High Intensity Objects (%),[1],0%
same,Population Membrane Permeable-Phenotype (%),[1],5% and 3%
same,Population Mitochondria Different-Phenotype (%),[1],1%
same,Population Mitotic Cells (%),[1],74% and 56%
same,Population Normal (%),[1],100%
same,Population Pyknosed Nuclei (%),[1],19% and 15%
same,Population Tubulin-Different-Phenotype (%),[1],10% and 7%
same,Total Cell Count,[1],221 and 236
same,Population Apoptotic (%),[2],40% and 55%
same,Population Fragmented Nuclei (%),[2],8% and 15%
same,Population Healthy Nuclei (%),[2],69% and 67%
same,Population Hoechst High Intensity Objects (%),[2],0%
same,Population Membrane Permeable-Phenotype (%),[2],11% and 7%
same,Population Mitochondria Different-Phenotype (%),[2],1% and 0%
same,Population Mitotic Cells (%),[2],59% and 44%
same,Population Normal (%),[2],100%
same,Population Pyknosed Nuclei (%),[2],21% and 16%
same,Population Tubulin-Different-Phenotype (%),[2],26% and 19%
same,Total Cell Count,[2],203 and 208
same,Population Apoptotic (%),[3],50% and 40%
same,Population Fragmented Nuclei (%),[3],10% and 14%
same,Population Healthy Nuclei (%),[3],74% and 75%
same,Population Hoechst High Intensity Objects (%),[3],0%
same,Population Membrane Permeable-Phenotype (%),[3],1%
same,Population Mitochondria Different-Phenotype (%),[3],1% and 0%
same,Population Mitotic Cells (%),[3],50% and 59%
same,Population Normal (%),[3],100%
same,Population Pyknosed Nuclei (%),[3],14% and 10%
same,Population Tubulin-Different-Phenotype (%),[3],9% and 3%
same,Total Cell Count,[3],219 and 249
same,Population Apoptotic (%),[4],52% and 51%
same,Population Fragmented Nuclei (%),[4],10% and 14%
same,Population Healthy Nuclei (%),[4],73% and 72%
same,Population Hoechst High Intensity Objects (%),[4],0%
same,Population Membrane Permeable-Phenotype (%),[4],5% and 8%
same,Population Mitochondria Different-Phenotype (%),[4],2% and 0%
same,Population Mitotic Cells (%),[4],47% and 48%
same,Population Normal (%),[4],100%
same,Population Pyknosed Nuclei (%),[4],16% and 13%
same,Population Tubulin-Different-Phenotype (%),[4],20% and 11%
same,Total Cell Count,[4],218 and 222
same,Population Apoptotic (%),[5],70% and 77%
same,Population Fragmented Nuclei (%),[5],13% and 14%
same,Population Healthy Nuclei (%),[5],77% and 76%
same,Population Hoechst High Intensity Objects (%),[5],0%
same,Population Membrane Permeable-Phenotype (%),[5],5% and 2%
same,Population Mitochondria Different-Phenotype (%),[5],0%
same,Population Mitotic Cells (%),[5],30% and 22%
same,Population Normal (%),[5],100%
same,Population Pyknosed Nuclei (%),[5],8%
same,Population Tubulin-Different-Phenotype (%),[5],7% and 1%
same,Total Cell Count,[5],225 and 259
same,Population Apoptotic (%),[6],62% and 38%
same,Population Fragmented Nuclei (%),[6],8% and 16%
same,Population Healthy Nuclei (%),[6],79% and 77%
same,Population Hoechst High Intensity Objects (%),[6],0%
same,Population Membrane Permeable-Phenotype (%),[6],6% and 3%
same,Population Mitochondria Different-Phenotype (%),[6],1% and 0%
same,Population Mitotic Cells (%),[6],37% and 61%
same,Population Normal (%),[6],100%
same,Population Pyknosed Nuclei (%),[6],12% and 5%
same,Population Tubulin-Different-Phenotype (%),[6],12%
same,Total Cell Count,[6],230 and 225
COCCN1CCN(CCn2ccc(Nc3ncc4c(n3)-c3c(nn(C)c3-c3ccccc3)C[C@H]4C)n2)CC1,Population Apoptotic (%),[1],48% and 20%
same,Population Fragmented Nuclei (%),[1],9% and 8%
same,Population Healthy Nuclei (%),[1],73% and 72%
same,Population Hoechst High Intensity Objects (%),[1],0%
same,Population Membrane Permeable-Phenotype (%),[1],4% and 8%
same,Population Mitochondria Different-Phenotype (%),[1],0% and 1%
same,Population Mitotic Cells (%),[1],51% and 79%
same,Population Normal (%),[1],100%
same,Population Pyknosed Nuclei (%),[1],16% and 19%
same,Population Tubulin-Different-Phenotype (%),[1],16% and 12%
same,Total Cell Count,[1],202 and 275
same,Population Apoptotic (%),[2],32% and 46%
same,Population Fragmented Nuclei (%),[2],13% and 20%
same,Population Healthy Nuclei (%),[2],57% and 61%
same,Population Hoechst High Intensity Objects (%),[2],0%
same,Population Membrane Permeable-Phenotype (%),[2],12% and 5%
same,Population Mitochondria Different-Phenotype (%),[2],2%
same,Population Mitotic Cells (%),[2],67% and 53%
same,Population Normal (%),[2],99%
same,Population Pyknosed Nuclei (%),[2],29% and 18%
same,Population Tubulin-Different-Phenotype (%),[2],58% and 32%
same,Total Cell Count,[2],222 and 175
same,Population Apoptotic (%),[3],51% and 44%
same,Population Fragmented Nuclei (%),[3],10% and 11%
same,Population Healthy Nuclei (%),[3],72% and 69%
same,Population Hoechst High Intensity Objects (%),[3],0%
same,Population Membrane Permeable-Phenotype (%),[3],5% and 4%
same,Population Mitochondria Different-Phenotype (%),[3],0%
same,Population Mitotic Cells (%),[3],48% and 55%
same,Population Normal (%),[3],99%
same,Population Pyknosed Nuclei (%),[3],16% and 19%
same,Population Tubulin-Different-Phenotype (%),[3],14% and 10%
same,Total Cell Count,[3],188 and 271
same,Population Apoptotic (%),[4],57% and 51%
same,Population Fragmented Nuclei (%),[4],13% and 16%
same,Population Healthy Nuclei (%),[4],59% and 64%
same,Population Hoechst High Intensity Objects (%),[4],1% and 0%
same,Population Membrane Permeable-Phenotype (%),[4],7% and 3%
same,Population Mitochondria Different-Phenotype (%),[4],4% and 5%
same,Population Mitotic Cells (%),[4],42% and 48%
same,Population Normal (%),[4],98% and 100%
same,Population Pyknosed Nuclei (%),[4],27% and 19%
same,Population Tubulin-Different-Phenotype (%),[4],53% and 29%
same,Total Cell Count,[4],201 and 173
same,Population Apoptotic (%),[5],52% and 60%
same,Population Fragmented Nuclei (%),[5],10% and 12%
same,Population Healthy Nuclei (%),[5],74% and 72%
same,Population Hoechst High Intensity Objects (%),[5],0%
same,Population Membrane Permeable-Phenotype (%),[5],6% and 4%
same,Population Mitochondria Different-Phenotype (%),[5],0%
same,Population Mitotic Cells (%),[5],48% and 39%
same,Population Normal (%),[5],100% and 99%
same,Population Pyknosed Nuclei (%),[5],14% and 15%
same,Population Tubulin-Different-Phenotype (%),[5],12% and 6%
same,Total Cell Count,[5],171 and 271
same,Population Apoptotic (%),[6],63% and 46%
same,Population Fragmented Nuclei (%),[6],16% and 15%
same,Population Healthy Nuclei (%),[6],65% and 66%
same,Population Hoechst High Intensity Objects (%),[6],0%
same,Population Membrane Permeable-Phenotype (%),[6],8% and 6%
same,Population Mitochondria Different-Phenotype (%),[6],3% and 8%
same,Population Mitotic Cells (%),[6],36% and 53%
same,Population Normal (%),[6],99%
same,Population Pyknosed Nuclei (%),[6],18% and 17%
same,Population Tubulin-Different-Phenotype (%),[6],43% and 17%
same,Total Cell Count,[6],201 and 161
